Reference: ChEMBL document CHEMBL1641375, “Antitumor agents 279. Structure-activity relationship and in vivo studies of novel 2-(furan-2-yl)naphthalen-1-ol (FNO) analogs as potent and selective anti-breast cancer agents” (2011)
In brackets after ≈: the same amount, converted by molar mass.

Tests used:
KB = assay: Cytotoxicity against human KB cells after 72 hrs by MTT assay; type: functional; details: read-out: ED50 (the source's name)
Method in brief: (§1)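 Focused human tumour panel: A549 (non-small cell lung), DU145 (prostate), KB (nasopharyngeal), KB-VIN (MDR KB subline selected with vincristine), MDA-MB-231 (ER-negative basal-like breast), SK-BR-3 (ER-negative, HER2-overexpressing luminal-like breast), ZR-75-1 (ER-positive, HER2-overexpressing luminal-like breast). Run by previously published methods.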

SK-BR-3 [1] = assay: Cytotoxicity against human SKBR3 cells after 72 hrs by MTT assay; type: functional; details: SK-BR-3, 72 h, read-out: ED50 (the source's name); method in brief: as §1
DU-145 = assay: Cytotoxicity against human DU145 cells after 72 hrs by MTT assay; type: functional; details: DU-145, 72 h, read-out: ED50 (the source's name); method in brief: as §1
[2] = Cytotoxicity against human KBVIN cells after 72 hrs by MTT assay; type: functional; details: read-out: ED50 (the source's name); method in brief: as §1
ZR-75-1 [3] = assay: Cytotoxicity against human ZR-75-1 cells after 72 hrs by MTT assay; type: functional; details: ZR-75-1, 72 h, read-out: ED50 (the source's name); method in brief: as §1
MDA-MB-231 [4] = assay: Cytotoxicity against human MDA-MB-231 cells after 72 hrs by MTT assay; type: functional; details: MDA-MB-231, 72 h, read-out: ED50 (the source's name); method in brief: as §1
A549 [5] = assay: Cytotoxicity against human A549 cells after 72 hrs by MTT assay; type: functional; details: A549, 72 h, read-out: ED50 (the source's name); method in brief: as §1
SK-BR-3 [6] = assay: Selectivity ratio, ED50 for human KBVIN cells to ED50 for human SKBR3 cells; type: functional
A549 [7] = assay: Selectivity ratio, ED50 for human A549 cells to ED50 for human SKBR3 cells; type: functional
SK-BR-3 [8] = assay: Selectivity ratio, ED50 for human DU145 cells to ED50 for human SKBR3 cells; type: functional
MDA-MB-231 [9] = assay: Selectivity ratio, ED50 for human MDA-MB-231 cells to ED50 for human SKBR3 cells; type: functional
ZR-75-1 [10] = assay: Selectivity ratio, ED50 for human ZR-75-1 cells to ED50 for human SKBR3 cells; type: functional
SK-BR-3 [11] = assay: Selectivity ratio, ED50 for human KB cells to ED50 for human SKBR3 cells; type: functional
[12] = Inhibition of mammary epithelial cells proliferation in Brca1/p53-deficient C57BL/6 and 129/Sv mouse assessed as reduction of BrdU positive cells at 0.1 mg, po qd for 11 days relative to control in presence of bromodeoxyuridine treated orally with drinking water last 3 days of treatment; type: functional, Epithelial cell; details: in the assay text read “ip qd” for “po qd”
Method in brief: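 Three-month-old Brca1f11/f11p53f5&6/f5&6Crec or wild-type mice (mixed C57BL/6 and 129/Sv background) dosed 0.1 mg i.p. daily for 11 days. Dosing solution was 10 µL of a 10 mg/mL DMSO stock with 30 µL 40% PEG and 60 µL 0.9% NaCl; vehicle lacked compound. BrdU given in drinking water over the last 3 days. Glands fixed in 4% paraformaldehyde, paraffin-sectioned, citrate pH 6.0 antigen retrieval, anti-BrdU 1:1000. BrdU-positive cells per duct counted over ≥15 ducts/animal, ≥3 mice/genotype.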

[13] = Inhibition of mammary epithelial cells proliferation in Brca1/p53-deficient C57BL/6 and 129/Sv mouse assessed as reduction of mammary gland branching point at 0.1 mg, po qd for 11 days relative to control; type: functional, Epithelial cell; details: in the assay text read “ip qd” for “po qd”
Method in brief: (§2)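 Three-month-old Brca1/p53-deficient or wild-type mice (C57BL/6 × 129/Sv background) received 0.1 mg i.p. daily for 11 days in DMSO/40% PEG/0.9% NaCl, or vehicle alone. Mammary gland whole mounts were fixed in Carnoy's fixative for 3 h and stained with Carmine alum overnight. Branching points were counted in three random areas totalling about 2 mm2.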

Epithelial cell = assay: Inhibition of wild type mammary epithelial cells proliferation in wild type C57BL/6 and 129/Sv mouse assessed as reduction of mammary gland branching point at 0.1 mg, po qd for 11 days relative to control; type: functional; details: in the assay text read “ip qd” for “po qd”; method in brief: as §2

Structure (SMILES)	EC50 (KB)	EC50 (SK-BR-3 [1])	EC50 (DU-145)	EC50 [2]	EC50 (ZR-75-1 [3])	EC50 (MDA-MB-231 [4])	EC50 (A549 [5])	Ratio ED50 (SK-BR-3 [6])	Ratio ED50 (A549 [7])	Ratio ED50 (SK-BR-3 [8])	Ratio ED50 (MDA-MB-231 [9])	Ratio ED50 (ZR-75-1 [10])	Ratio ED50 (SK-BR-3 [11])	inhibition (INH) [12]	inhibition (INH) [13]	inhibition (INH) (Epithelial cell)
CCOc1c(-c2occ(C)c2CO)ccc2c(CC)cccc12	> 10 µg/mL	8.8 µg/mL (≈ 28.4 µM)	> 10 µg/mL	6.4 µg/mL (≈ 20.6 µM)	1.4 µg/mL (≈ 4.51 µM)	1.7 µg/mL (≈ 5.48 µM)	> 10 µg/mL									
CCc1cccc2c(OC)c(-c3occ(C)c3CO)ccc12	7.1 µg/mL (≈ 24 µM)	0.73 µg/mL (≈ 2.46 µM)	7.2 µg/mL (≈ 24.3 µM)	6.6 µg/mL (≈ 22.3 µM)	> 10 µg/mL	> 10 µg/mL	9.6 µg/mL (≈ 32.4 µM)	9	13.2	9	> 13.7	> 13.7	9			
CCOC(=O)c1c(C)coc1-c1ccc2c(CC)cccc2c1OC	2.2 µg/mL (≈ 6.5 µM)	2.5 µg/mL (≈ 7.39 µM)	2.2 µg/mL (≈ 6.5 µM)	1.8 µg/mL (≈ 5.32 µM)	3.9 µg/mL (≈ 11.5 µM)	4.3 µg/mL (≈ 12.7 µM)	3.8 µg/mL (≈ 11.2 µM)									
CCc1cccc2c(OC)c(-c3occ(C)c3COC(C)=O)ccc12	> 10 µg/mL	> 10 µg/mL	> 10 µg/mL	> 10 µg/mL	3.5 µg/mL (≈ 10.3 µM)		> 10 µg/mL									
CCc1cccc2c(OC)c(-c3occ(C)c3COCC(F)(F)F)ccc12	6.6 µg/mL (≈ 17.4 µM)	5.3 µg/mL (≈ 14 µM)	5.7 µg/mL (≈ 15.1 µM)	6 µg/mL (≈ 15.9 µM)	5.3 µg/mL (≈ 14 µM)		> 10 µg/mL									
CCOc1c(-c2occ(C)c2COC(C)=O)ccc2c(CC)cccc12	> 10 µg/mL	> 10 µg/mL	> 10 µg/mL	5.8 µg/mL (≈ 16.5 µM)	4.9 µg/mL (≈ 13.9 µM)	> 10 µg/mL	> 10 µg/mL									
CCc1cccc2c(OC)c(-c3occ(C)c3COC)ccc12	> 10 µg/mL	> 10 µg/mL	> 10 µg/mL	8.8 µg/mL (≈ 28.4 µM)	9.7 µg/mL (≈ 31.3 µM)		> 10 µg/mL									
CCc1cccc2c(OC)c(-c3occ(C)c3COC(=O)CCN(CC)CC)ccc12	> 10 µg/mL	> 10 µg/mL	> 10 µg/mL	> 10 µg/mL	1.7 µg/mL (≈ 4.01 µM)	0.85 µg/mL (≈ 2.01 µM)	> 10 µg/mL									
CCOc1c(-c2occ(C)c2COC)ccc2c(CC)cccc12	> 10 µg/mL	> 10 µg/mL	> 10 µg/mL	5.9 µg/mL (≈ 18.2 µM)	> 10 µg/mL	4.9 µg/mL (≈ 15.1 µM)	> 10 µg/mL									
CCOCc1c(C)coc1-c1ccc2c(CC)cccc2c1OC	> 10 µg/mL	> 10 µg/mL	> 10 µg/mL	> 10 µg/mL	9.1 µg/mL (≈ 28.1 µM)		> 10 µg/mL									
CCc1cccc2c(OC)c(-c3occ(C)c3C(=O)OC)ccc12	1.7 µg/mL (≈ 5.24 µM)	1.2 µg/mL (≈ 3.7 µM)	2.2 µg/mL (≈ 6.78 µM)	1.3 µg/mL (≈ 4.01 µM)	1.3 µg/mL (≈ 4.01 µM)	2.3 µg/mL (≈ 7.09 µM)	1.5 µg/mL (≈ 4.62 µM)									
CCOc1c(-c2occ(C)c2C(=O)O)ccc2c(CC)cccc12	> 10 µg/mL	> 10 µg/mL	> 10 µg/mL	> 10 µg/mL	> 10 µg/mL	> 10 µg/mL	> 10 µg/mL									
CCOc1c(-c2occ(C)c2C(=O)OC)ccc2c(CC)cccc12	1.8 µg/mL (≈ 5.32 µM)	1.9 µg/mL (≈ 5.61 µM)	1.9 µg/mL (≈ 5.61 µM)	1.7 µg/mL (≈ 5.02 µM)	1.2 µg/mL (≈ 3.55 µM)	1.1 µg/mL (≈ 3.25 µM)	2.4 µg/mL (≈ 7.09 µM)									
CCc1cccc2c(OC)c(-c3occ(C)c3C(=O)On3nnc4ccccc43)ccc12	> 10 µg/mL	> 10 µg/mL	> 10 µg/mL	> 10 µg/mL	> 10 µg/mL	> 10 µg/mL	> 10 µg/mL									
CCc1cccc2c(OC)c(-c3occ(C)c3CBr)ccc12	> 10 µg/mL	> 10 µg/mL	> 10 µg/mL	> 10 µg/mL	4.6 µg/mL (≈ 12.8 µM)		> 10 µg/mL									
CCc1cccc2c(OC)c(-c3occ(C)c3C(=S)OC)ccc12	4.3 µg/mL (≈ 12.6 µM)	6.3 µg/mL (≈ 18.5 µM)	5.7 µg/mL (≈ 16.7 µM)	5.1 µg/mL (≈ 15 µM)	5.8 µg/mL (≈ 17 µM)	7.1 µg/mL (≈ 20.9 µM)	6.2 µg/mL (≈ 18.2 µM)									
CCc1cccc2c(O)c(-c3occ(C)c3C(=O)O)ccc12	9.1 µg/mL (≈ 30.7 µM)	1 µg/mL (≈ 3.37 µM)	8.7 µg/mL (≈ 29.4 µM)	7 µg/mL (≈ 23.6 µM)	0.3 µg/mL (≈ 1.01 µM)									83%	70%	29%
CCCOC(=O)c1c(C)coc1-c1ccc2c(CC)cccc2c1OC	> 10 µg/mL	> 10 µg/mL	> 10 µg/mL	> 10 µg/mL	> 10 µg/mL	> 10 µg/mL	> 10 µg/mL									
CCc1cccc2c(OC)c(-c3occ(C)c3C(=O)NC)ccc12	> 10 µg/mL	> 10 µg/mL	> 10 µg/mL	> 10 µg/mL	> 10 µg/mL	> 10 µg/mL	> 10 µg/mL									
CCc1cccc2c(OC(C)=O)c(-c3occ(C)c3COC(C)=O)ccc12	> 10 µg/mL	> 10 µg/mL	> 10 µg/mL	> 10 µg/mL	> 10 µg/mL	> 10 µg/mL	> 10 µg/mL									
